From ChEMBL document CHEMBL1938298, “Synthesis and characterization of [¹²⁵I]2-iodo N-[(S)-{(S)-1-methylpiperidin-2-yl}(phenyl)methyl]3-trifluoromethyl-benzamide as novel imaging probe for glycine transporter 1” (Bioorg Med Chem, 2011) come the findings set out here.

Active and inactive are the calls of the source. No cut-off for these calls is given here.

For series [1], the target named is T1, Sodium- and chloride-dependent glycine transporter 1 (Rattus norvegicus) (UniProt P28572).
T1 sequence (whole entry): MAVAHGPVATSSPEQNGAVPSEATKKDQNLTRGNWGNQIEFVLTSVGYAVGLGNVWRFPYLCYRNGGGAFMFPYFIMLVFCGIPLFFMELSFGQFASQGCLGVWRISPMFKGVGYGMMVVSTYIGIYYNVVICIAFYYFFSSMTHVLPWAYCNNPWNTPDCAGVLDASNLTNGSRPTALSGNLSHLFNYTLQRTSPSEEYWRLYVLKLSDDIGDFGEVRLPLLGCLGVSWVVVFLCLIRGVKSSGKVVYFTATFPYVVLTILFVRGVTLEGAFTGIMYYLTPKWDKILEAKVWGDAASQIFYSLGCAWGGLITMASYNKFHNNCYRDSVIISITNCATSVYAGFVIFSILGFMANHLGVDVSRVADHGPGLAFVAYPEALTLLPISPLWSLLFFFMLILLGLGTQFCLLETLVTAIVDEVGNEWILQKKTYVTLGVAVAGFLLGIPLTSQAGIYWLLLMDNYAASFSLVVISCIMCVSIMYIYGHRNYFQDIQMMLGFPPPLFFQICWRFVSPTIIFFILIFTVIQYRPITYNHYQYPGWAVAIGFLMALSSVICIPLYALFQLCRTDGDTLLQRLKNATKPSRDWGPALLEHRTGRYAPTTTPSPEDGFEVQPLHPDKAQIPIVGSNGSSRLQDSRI
The series is described as follows: Binding affinity to GlyT1 in rat brain striatum at 0.03 to 0.04 nM preincubated for 20 mins in binding buffer before compound addition measured after 30 mins by autoradiography in presence of 0.01 mM GlyT1 inhibitor ALX5407 relative to control. It is filed as tissue-based. The note with it: tested as the 125I-labelled form.

Series [2] has as its system Mus musculus. Briefly: In vivo binding affinity to GlyT1 in ddY mouse brain medullary region at 200 kBq, iv after 60 mins by autoradiography relative to control. It is filed as functional, organism-based. The following applies: Medulla of organ, tested as the 125I-labelled form. In short, it runs like this:
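Male ddY mice were injected iv with [125I]5 (200 kBq) and killed 60 min post-injection. For blocking, unlabeled blocker (2 mg/kg) was given iv 15 min before the tracer. Frozen brain sagittal sections (20 μm) were exposed to an imaging plate for 7 days. Regional radioactivity was read as PSL/mm² (n = 5) and compared with control by Kruskal–Wallis with Dunn's post-test.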

Series [3] concerns Mus musculus. The series is described as follows: In vivo binding affinity to GlyT1 in ddY mouse brain striatum at 200 kBq, iv after 60 mins by autoradiography relative to control. Type of series: functional, organism-based. The following applies: tested as the 125I-labelled form.
In series [4] the target is T1, Sodium- and chloride-dependent glycine transporter 1 (Rattus norvegicus). The series is described as follows: Binding affinity to GlyT1 in rat brain medullary region at 0.03 to 0.04 nM preincubated for 20 mins in binding buffer before compound addition measured after 30 mins by autoradiography in presence of 0.01 mM GlyT1 inhibitor ALX5407 relative to control. The note with it: tested as the 125I-labelled form. Type of series: tissue-based. In short, it runs like this:
(§1)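 Rat brain sagittal sections (20 µm) preincubated 20 min at 25 °C in Tris-HCl buffer pH 7.5 (NaCl, KCl, MgCl2, CaCl2), then 30 min at 25 °C with [125I] tracer (100 kBq, 0.03–0.04 nM) plus competitor (10 µM; glycine 1 or 10 mM). Cold washes, imaging plate 3 days, ROI PSL minus background per mm². % control from ≥triplicate slices, three rats.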

For series [5] the target is unchanged. Briefly: Binding affinity to GlyT1 in rat brain cerebellum at 0.03 to 0.04 nM preincubated for 20 mins in binding buffer before compound addition measured after 30 mins by autoradiography in presence of 0.01 mM GlyT1 inhibitor HPCP relative to control. It is filed as tissue-based. The note with it: tested as the 125I-labelled form. In short, it runs like this:
as §1

Series [6] has the same target. The series is described as follows: Binding affinity to GlyT1 in rat brain hippocampus at 0.03 to 0.04 nM preincubated for 20 mins in binding buffer before compound addition measured after 30 mins by autoradiography relative to control. Type of series: tissue-based. The following applies: tested as the 125I-labelled form. In short, it runs like this: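 Rat brain sagittal sections (20 µm), 20 min preincubation at 25 °C in Tris-HCl pH 7.5 binding buffer, then [125I] tracer (100 kBq, 0.03–0.04 nM) for 30 min at 25 °C. Nonspecific binding taken with 10 µM unlabeled ligand. Imaging-plate read-out as (PSL−BG)/mm². Mean ± SD, n = 4–5 from at least three rats; Mann–Whitney U-test.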

The target is the same in series [7]. Briefly: Binding affinity to GlyT1 in rat brain striatum at 0.03 to 0.04 nM preincubated for 20 mins in binding buffer before compound addition measured after 30 mins by autoradiography relative to control. Type of series: tissue-based. The note with it: tested as the 125I-labelled form.
The target is the same in series [8]. Briefly: Binding affinity to GlyT1 in rat brain midbrain at 0.03 to 0.04 nM preincubated for 20 mins in binding buffer before compound addition measured after 30 mins by autoradiography in presence of 0.01 mM NMDA receptor glycine site antagonist L-701,324 relative to control. Type of series: tissue-based. The note with it: tested as the 125I-labelled form.

For series [9], the system named is Blood. The series is described as follows: Drug uptake in ddY mouse blood at 11.1 kBq, iv after 0.5 min by gamma counting. It is filed as ADME, organism-based. The following applies: in vivo. In short, it runs like this: (§2)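 Male ddY mice (6 weeks, 30–35 g) received about 11.1 kBq [125I]tracer in 0.1 mL i.v. via tail vein. Killed at set times, organs dissected and weighed, radioactivity gamma counted. Reported as % injected dose/g tissue, mean ± SD, n = 5–6.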

Series [10] concerns Blood. Briefly: Drug uptake in ddY mouse blood at 11.1 kBq, iv after 30 min by gamma counting. Type of series: ADME, organism-based. The note with it: in vivo, 0.5 h. In short, it runs like this: as §2
Series [11] concerns Spleen. Briefly: Drug uptake in ddY mouse spleen at 11.1 kBq, iv after 5 min by gamma counting. It is filed as ADME, organism-based. The note with it: in vivo. In short, it runs like this:
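Male ddY mice (6 weeks, 30–35 g) were given about 11.1 kBq of [125I]tracer in 0.1 mL i.v. via the tail vein. At each time point the animals were killed and organs dissected, weighed and gamma-counted. Uptake is expressed as % injected dose per gram of tissue, mean ± SD, n = 5–6.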

The subject of series [12] is Nucleic Acid. Briefly: Ratio of drug level in brain to blood in ddY mouse at 11.1 kBq, iv after 15 min by gamma counting. Type of series: ADME, organism-based.
Series [13] deals with Heart. The series is described as follows: Drug uptake in ddY mouse heart at 11.1 kBq, iv after 5 min by gamma counting. Type of series: ADME, organism-based. The following applies: in vivo. In short, it runs like this: as §2
Series [14] has as its system Heart. The series is described as follows: Drug uptake in ddY mouse heart at 11.1 kBq, iv after 60 min by gamma counting. The following applies: in vivo, 1 h. Type of series: ADME, organism-based. In short, it runs like this:
as §2

The test system of series [15] is Brain. The series is described as follows: Drug uptake in ddY mouse brain at 11.1 kBq, iv after 0.5 min by gamma counting. It is filed as ADME, organism-based. The note with it: in vivo. In short, it runs like this:
as §2

In series [16] the test system is Brain. Briefly: Drug uptake in ddY mouse brain at 11.1 kBq, iv after 30 min by gamma counting. It is filed as ADME, organism-based. The following applies: in vivo, 0.5 h. In short, it runs like this: as §2
For series [17], the system named is Brain. The series is described as follows: Drug uptake in ddY mouse brain at 11.1 kBq, iv after 60 min by gamma counting. It is filed as ADME, organism-based. The following applies: in vivo, 1 h. In short, it runs like this:
as §2

Series [18] relates to Brain. Briefly: Drug uptake in ddY mouse brain at 11.1 kBq, iv after 180 min by gamma counting. The following applies: in vivo, 3 h. It is filed as ADME, organism-based. In short, it runs like this: as §2
For series [19], the target named is T2, Sodium- and chloride-dependent glycine transporter 1 (Rattus norvegicus, UniProt P28572).
T2 sequence (P28572 whole entry): T1 sequence (whole entry)
The series is described as follows: Binding affinity to GlyT1 in rat cortical brain homogenate after 60 mins by gamma counting. Type of series: tissue-based. In short, it runs like this: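 Saturation binding on washed rat cortical membranes (25 µg protein) with [125I]tracer 0.1–20 nM in TB1 buffer (120 mM NaCl, 2 mM KCl, 1 mM CaCl2, 1 mM MgCl2, 10 mM HEPES, pH 7.5), 60 min at room temperature. Nonspecific binding defined with 10 µM unlabeled ligand. GF/B filtration with ice-cold buffer washes, gamma counting; Kd and Bmax from saturation analysis.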

In the case of `CN1CCCC[C@H]1[C@@H](NC(=O)c1cccc(C(F)(F)F)c1I)c1ccccc1`, the Activity in series [1] was 46.7%; in series [4], 25.3%; in [5], 23%; in [8], 81.3%. In [2], the outcome was Active. Further, the result in series [3], in series [6] and in [7] was inactive.

As to `CN1CCCC[C@H]1[C@@H](NC(=O)c1cccc(C(F)(F)F)c1[125I])c1ccccc1`, the Drug uptake was found to be 1.35 % ID/g in series [9]; 0.9 % ID/g in [10]; 5.11 % ID/g in [11]; 5.17 % ID/g in [13]; 2.79 % ID/g in [14]; 0.51 % ID/g in [15]. The Drug uptake in [16] stood at 2.17 % ID/g; in [17], 1.85 % ID/g; in [18] it was 0.73 % ID/g. For the same molecule, the Ratio in [12] is 2.42. In series [19], the Kd (usually the equilibrium constant for the complex coming apart) is 1.58 nM.
